Source: PubChem (several laboratories)
WT yeast gro inh = growth inhibition of WT yeast, mitochondrial fusion screen | mitochondrial fusion phenotypic screen, WT strain | AID 1362 | 190,000 compounds, 2.1% hits | inhibition, % at 10 µM; in the data active means inhibition above about 58%; tested in S. cerevisiae
MPTP block = inhibitors of mitochondrial permeability transition pore; isolated mouse mitochondria, Ca2+ swelling absorbance, 30 min; inhibition, % at 10 µM; 360,000 compounds, 1.4% hits;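 active means inhibition of 50% or more, scaled per plate between neutral and stimulator controls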
GRIN3A LBD mod = NR3A (human) ligand-binding domain modulation | NR3A LBD differential scanning fluorimetry, Tm shift; 0% = protein alone, 100% = glycine-bound protein | Tm shift relative to glycine control, % at 25 µM | 340,000 compounds, 2.5% hits | AID 1259313;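 active means melting temperature shift of at least 10% of the positive control shift, at one fixed dose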
CHOP inh = inhibitors of CHOP induction in ER stress response | inhibition, % at 10 µM | AID 2732 | CHO-K1 CHOP-promoter luciferase, tunicamycin-induced, 15-18 h | 220,000 compounds, 3.8% hits;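 active means compounds that reduced the stress-induced luciferase reporter signal by more than about 70% of percent inhibition, limit read from the data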
EBV gp42 block = blocks Epstein-Barr virus glycoprotein 42 binding. Q1HVG2. Fluorescence polarization binding assay, mP read-out. inhibition, % (tested at 21.74 µM). 220,000 compounds, 0.42% hits. AID 1085; in the data active means inhibition above about 50%
Target sequence (Q1HVG2 whole entry, looked up): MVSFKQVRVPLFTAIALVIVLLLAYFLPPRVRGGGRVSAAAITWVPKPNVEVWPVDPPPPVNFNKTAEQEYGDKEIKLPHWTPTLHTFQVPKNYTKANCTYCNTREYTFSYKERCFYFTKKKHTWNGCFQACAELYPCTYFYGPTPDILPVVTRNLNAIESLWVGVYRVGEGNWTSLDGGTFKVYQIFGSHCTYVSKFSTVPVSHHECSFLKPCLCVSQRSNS
TbMetRS inhib = Trypanosoma brucei MetRS inhibition; AID 624268; 360,000 compounds, 0.4% hits; inhibition, % at 11.9 µM; purified T. brucei MetRS, ATP depletion, Kinase-Glo luminescence;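 active means inhibition above a per-plate cutoff of the control wells' mean inhibition plus 3 SD, cut at about 5.5% in these data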
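Material: T. brucei methionyl-tRNA synthetase, purified; reagent: substrates ATP, L-methionine and bulk Escherichia coli tRNA; dosing: 11.9 µM single point; timing: 15 min plus 2 h at 25 °C; detection: luminescence of leftover ATP; evaluation: % inhibition; control set: DMSO-only wells as low control; replicates: singlicate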
MPTP counter = Rhodamine 123 counter-screen of mitochondrial pore hits; shares compounds with MPTP block; isolated mitochondria, membrane potential, Rhodamine 123 fluorescence; inhibition, % at 10 µM; 5,000 compounds, 78% hits; AID 624504; in the data active means inhibition above about 22%
MPTP abs DR = dose response confirmation of mitochondrial permeability transition pore inhibitors | 780 compounds, 58% hits | isolated mitochondria swelling, absorbance | IC50, µM | shares compounds with MPTP block; in the data active means IC50 below about 20 µM
MPTP cs DR = MPTP inhibitor counter-screen activity, dose response; IC50, µM; shares compounds with MPTP block; 780 compounds, 49% hits; AID 651564; isolated mitochondria counterscreen, fluorescence read-out; in the data active means IC50 below about 80 µM
A number is an active result; . = inactive; / = no result given. Shown are actives, neighbours in structure and some others; about 6.4% of the full set was active somewhere.

SMILES | WT yeast gro inh | MPTP block | GRIN3A LBD mod | CHOP inh | EBV gp42 block | TbMetRS inhib | MPTP counter | others
O=C(N/N=C\c1c(O)ccc2ccccc12)c1ccc(S(=O)(=O)N2CCCCC2)cc1 | . | 95 | . | . | . | . | 70
CCN(C[C@H]1N[C@@](Cc2ccccc2)(C(=O)OC)[C@H]2C(=O)N(Cc3ccccc3)C(=O)[C@@H]12)C(=O)Nc1ccc(C(F)(F)F)cc1 | / | 79.5 | . | / | / | . | 104.7
C/C(N=Nc1nc2ccccc2s1)=N\Nc1ccccc1O | / | 91 | . | . | . | . | 54
COc1ccc(CN(C(=O)CNC(=O)c2ccco2)C(C(=O)NCC2CCCO2)c2ccc(OC)c(OC)c2)cc1 (stereo not drawn) | / | . | . | / | / | . | /
O=S(=O)(Nc1ncccn1)c1ccc(Cl)cc1 | / | . | . | / | / | . | /
Cc1cc(NC(=O)Nc2ccccc2F)ccc1Br | . | 84.1 | 25.8 | . | . | . | 90.6
Cc1onc(-c2ccccc2)c1CNC(=O)Nc1cccc(Cl)c1 | / | 78 | . | . | . | . | 85
CCOc1ccc(NC(=O)C2CCCN2S(=O)(=O)c2ccc(OCC)cc2)cc1 (stereo not drawn) | / | . | . | / | / | . | /
COc1ccc(CNC(=O)c2ccc(SC)cc2OC)cc1 | . | . | . | . | . | . | /
CC(Oc1ccccc1Br)C(=O)N1CCc2ccccc21 (stereo not drawn) | / | . | . | . | . | . | /
c1ccc(Cn2nnnc2C(c2ccccn2)N2CCOCC2)cc1 (stereo not drawn) | . | . | . | . | . | . | /
Cc1c(N=Cc2ccco2)c(=O)n(-c2ccccc2)n1C | . | . | . | . | . | . | /
Cc1ccc(CNc2nc(Cl)c(C#N)s2)cc1 | . | 67.1 | . | . | . | . | 76.6
O=C(Nc1ccc(Cl)cc1)N1CCN(c2ccccc2)CC1 | . | 66 | . | . | . | . | 75
Cc1ccc(NC(=O)Nc2ccc3c(c2)CCC3)cc1C | / | . | . | / | / | . | /
O=c1[nH]c(-c2ccc(F)cc2)nc2c1sc(=S)n2-c1ccccc1 | . | 55.6 | . | . | . | . | . | MPTP abs DR=.;MPTP cs DR=<2.5
CN(C)CC1CCCCC1OC(=O)c1ccc(S(=O)(=O)N(C)c2ccccc2)cc1 (stereo not drawn) | / | 81 | . | / | / | . | . | MPTP abs DR=12;MPTP cs DR=61
CCOC(=O)c1sc(NC(=O)c2cccc(S(=O)(=O)N(CC)CC)c2)cc1C | . | 51.2 | . | . | . | . | . | MPTP abs DR=.;MPTP cs DR=<2.5
COc1ccc(-c2nc3ccc(C(=O)NCCCN4CCOCC4)cc3nc2-c2ccc(OC)cc2)cc1 | / | 84 | . | / | / | . | . | MPTP abs DR=4.9;MPTP cs DR=.
CCCC1C(c2ccco2)NC(c2ccco2)CC1(C)O (stereo not drawn) | . | 78.2 | . | . | . | . | . | MPTP abs DR=.;MPTP cs DR=.
COc1cc2c(C(=O)NCc3ccc4c(c3)OCO4)cn(C)c(=O)c2cc1OC | . | . | . | . | . | . | /
O=C(Nc1nc2ccc(F)cc2s1)Oc1ccccc1 | / | . | . | / | / | . | /
CCOc1ccc(-n2c(C)cc(/C=C3/C(=N)N4C(=NC3=O)SN=C4S(C)(=O)=O)c2C)cc1 | . | 76 | . | . | . | . | 28
O=C(Nc1ccccc1-c1nc2ccccc2[nH]1)c1ccc(S(=O)(=O)N2CCCCC2)cc1 | . | 50 | . | . | . | . | 28
O=C(Cc1cccc2ccccc12)Nc1ccc(OC(F)F)c(Cl)c1 | . | 85 | 23 | . | . | . | 90
SMILES | WT yeast gro inh | MPTP block | GRIN3A LBD mod | CHOP inh | EBV gp42 block | TbMetRS inhib | MPTP counter | others
CC1CC1C(=O)OCC(=O)Nc1ncc(Cl)cc1Cl (stereo not drawn) | / | . | . | / | / | . | /
C=CCc1cc(/C=C2/NC(=S)NC2=O)cc(OC)c1O | . | . | . | . | . | . | /
Oc1c(Cl)cc(CN2CCCCC2)c2cccnc12 | / | . | / | / | / | . | /
CN1C(=O)C(N=Nc2ccc([N+](=O)[O-])cc2)SC1=S (stereo not drawn) | / | 112 | . | / | / | . | 69
CC1(C)CC(=O)c2sc(NC(=O)C3COc4ccccc4O3)nc2C1 (stereo not drawn) | . | . | . | . | . | . | /
Cc1cccc(C)c1-n1cccc1/C=C1/C(=N)N2C(=NC1=O)SN=C2S(C)(=O)=O | . | 67 | . | . | . | . | 75
CCn1cc(C(=O)NC(C)C23CC4CC(CC(C4)C2)C3)cn1 (stereo not drawn) | . | . | . | . | . | . | /
CC1CCN(S(=O)(=O)c2ccc(Oc3ccc([N+](=O)[O-])cc3)cc2)CC1 | 61 | 67 | . | . | . | . | 71
O=C(NNC(=O)c1ccncc1)Nc1ccc([N+](=O)[O-])cc1 | . | 82 | . | . | . | . | 92
Cc1cccc(NCc2cccc3ccccc23)n1 | / | . | . | / | / | . | /
CC(C(=O)Nc1ccccc1C(=O)O)n1c(C(F)(F)F)nc2ccccc21 (stereo not drawn) | . | . | . | . | . | . | /
CCN(CC)S(=O)(=O)c1ccc(C)c(NC(=S)Nc2cccc(S(=O)(=O)N3CCCCCC3)c2)c1 | . | 76 | . | . | . | . | 78
COc1ccc(/C(C)=N/NC(=O)c2nc(C)cc(C)n2)cc1 | . | . | . | . | . | . | /
Oc1ccc(C[C@@H](CN2CCCC2CN2C(=S)NC[C@@H]2Cc2ccccc2)N2C[C@H](Cc3ccccc3)N(CC3CCCCCC3)C2=S)cc1 (stereo partly drawn) | / | . | / | / | / | . | /
Cc1ccc([N+](=O)[O-])cc1NC(=O)c1ccccc1 | . | . | . | . | . | . | /
Cn1ccc(NC(=O)Nc2cccc(C(F)(F)F)c2)n1 | . | . | . | . | . | . | /
CC(=O)N1N=C(c2ccc(C(C)(C)C)cc2)OC1(C)C | . | 69 | . | . | . | . | . | MPTP abs DR=16;MPTP cs DR=18
CC1(C)CC(c2nc(-c3ccc(Cl)cc3)cs2)CCS1 (stereo not drawn) | 66.3 | 77.6 | . | . | . | . | . | MPTP abs DR=.;MPTP cs DR=58.4
CC[C@@H](C(=O)[C@@H](C)[C@@H](O)[C@H](C)CCc1ccc(C)c(O)c1C(=O)O)[C@H]1O[C@](CC)([C@H]2CC[C@](O)(CC)[C@H](C)O2)C[C@@H]1C | / | 104 | . | / | / | . | 84
O=C(Nc1ccc(Cl)c(Cl)c1)c1cccc(S(=O)(=O)NCc2cccnc2)c1 | 76 | 104 | 11 | . | . | . | 84
COc1ccc(NC(=S)/N=C(\N)Nc2nc(C)c3ccccc3n2)cc1 | / | . | . | . | . | . | /
